Assays:
LIM domain kinase 1 [1] = molecular target: T1, LIM domain kinase 1 (Homo sapiens, UniProt P53667); assay: Binding affinity to recombinant LIMK1 (330 to 637 residues) (unknown origin) expressed in baculovirus infected insect cells assessed as change in melting temperature at 10 uM by differential scanning fluorimetry
Target sequence in this assay (P53667 whole entry, looked up, the tested form may be a part): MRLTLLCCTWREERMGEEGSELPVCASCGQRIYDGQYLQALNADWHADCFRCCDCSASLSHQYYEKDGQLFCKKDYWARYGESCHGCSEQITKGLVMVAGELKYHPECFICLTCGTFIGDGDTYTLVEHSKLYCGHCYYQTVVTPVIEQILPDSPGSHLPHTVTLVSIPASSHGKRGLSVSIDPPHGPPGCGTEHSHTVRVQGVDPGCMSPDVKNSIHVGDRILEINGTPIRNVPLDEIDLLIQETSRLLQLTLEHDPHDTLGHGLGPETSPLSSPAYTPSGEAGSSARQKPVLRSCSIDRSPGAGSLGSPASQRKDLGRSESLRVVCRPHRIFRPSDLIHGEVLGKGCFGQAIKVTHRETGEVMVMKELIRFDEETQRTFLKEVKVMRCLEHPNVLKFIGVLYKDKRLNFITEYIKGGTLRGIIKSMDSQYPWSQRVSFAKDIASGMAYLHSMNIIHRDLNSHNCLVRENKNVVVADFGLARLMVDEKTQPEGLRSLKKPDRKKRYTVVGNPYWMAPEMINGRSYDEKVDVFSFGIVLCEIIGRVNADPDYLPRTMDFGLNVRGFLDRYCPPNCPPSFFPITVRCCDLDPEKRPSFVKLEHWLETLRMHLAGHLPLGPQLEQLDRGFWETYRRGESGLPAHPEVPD

LIM domain kinase 2 [2] = molecular target: T2, LIM domain kinase 2 (Homo sapiens, UniProt P53671); assay: Inhibition of recombinant full length LIMK2 (330 to 632 residues) (unknown origin) expressed in HEK293T cells incubated for 2 hrs in presence of tracer K10 by NanoBRET assay; assay type: cell-based
Target sequence in this assay (P53671 whole entry, the tested form may be a part): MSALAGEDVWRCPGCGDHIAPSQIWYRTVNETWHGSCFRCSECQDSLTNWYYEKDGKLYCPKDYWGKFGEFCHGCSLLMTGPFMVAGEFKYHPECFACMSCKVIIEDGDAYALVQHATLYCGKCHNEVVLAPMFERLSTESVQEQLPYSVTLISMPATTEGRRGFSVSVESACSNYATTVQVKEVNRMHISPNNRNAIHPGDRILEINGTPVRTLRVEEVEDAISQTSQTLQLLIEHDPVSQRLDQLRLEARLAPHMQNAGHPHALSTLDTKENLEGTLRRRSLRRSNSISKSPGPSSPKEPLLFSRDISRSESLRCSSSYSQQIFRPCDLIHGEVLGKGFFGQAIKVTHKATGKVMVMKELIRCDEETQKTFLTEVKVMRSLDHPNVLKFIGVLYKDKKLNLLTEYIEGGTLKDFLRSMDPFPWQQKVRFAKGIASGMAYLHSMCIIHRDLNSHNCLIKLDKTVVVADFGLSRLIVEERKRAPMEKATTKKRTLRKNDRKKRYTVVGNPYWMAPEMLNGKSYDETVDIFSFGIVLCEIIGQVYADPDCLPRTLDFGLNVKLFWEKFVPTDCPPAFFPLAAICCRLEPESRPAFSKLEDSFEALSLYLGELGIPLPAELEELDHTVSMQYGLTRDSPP

LIM domain kinase 2 [3] = molecular target: T2, LIM domain kinase 2; assay: Binding affinity to recombinant LIMK2 (330 to 632 residues) (unknown origin) expressed in baculovirus infected insect cells assessed as change in melting temperature at 10 uM by differential scanning fluorimetry
Target sequence in this assay (P53671 whole entry, looked up, the tested form may be a part): as the sequence (P53671 whole entry, the tested form may be a part) above

LIM domain kinase 1 [4] = molecular target: T1, LIM domain kinase 1; assay: Inhibition of recombinant full length LIMK1 (330 to 637 residues) (unknown origin) expressed in HEK293T cells incubated for 2 hrs in presence of tracer K10 by NanoBRET assay; assay type: cell-based
Target sequence in this assay (P53667 whole entry, the tested form may be a part): as the sequence (P53667 whole entry, looked up, the tested form may be a part) above

N1E-115 = assay: Inhibition of neurite outgrowth in BMP7 stimulated mouse N1E-115 cells transfected with siFMR1 preincubated for 12 hrs followed by BMP7 stimulation for 24 hrs; assay type: functional, cell-based; details: dose 0.05-5 µM, time 36.0 hrs, DDE = dose-dependent effect
Method in brief: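 At 60 h, the medium was switched to 0.2% FBS containing inhibitor (0.05, 0.5 or 5 μM; DMSO stock) or DMSO for 12 h, then 10 ng/mL BMP7 was added for 24 h. The percentage of cells with neurites longer than one cell body was counted by microscopy, ≥100 cells per condition; mean + SD, N = 4.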

Structure (SMILES) | ΔTm (LIM domain kinase 1 [1]) [°C] | IC50 (LIM domain kinase 2 [2]) [nM] | ΔTm (LIM domain kinase 2 [3]) [°C] | IC50 (LIM domain kinase 1 [4]) [nM] | inhibition (N1E-115)
CN(Cc1ccccc1)C(=O)c1ccc(S(=O)(=O)Nc2ccccc2)cc1 | 4.5 |  |  |  | 
O=C(c1ccc(S(=O)(=O)Nc2ccccc2)cc1)N(CCc1cn(Cc2ccccc2)nn1)Cc1ccccc1 | 6.8 | 121 | 12.3 | 472 | 
CN(Cc1ccccc1)C(=O)c1ccc(S(=O)(=O)NCCc2ccccc2)cc1 | 0.9 |  | 0.1 |  | 
O=C(c1ccc(S(=O)(=O)Nc2ccccc2)cc1)N(CCc1ccccc1)Cc1ccccc1 | 8.6 | 92 |  | 251 | 
CN(Cc1ccccc1)C(=O)c1ccc(S(=O)(=O)Nc2cccc(Cl)c2)cc1 | 0.9 |  |  |  | 
CCCCN(Cc1ccccc1)C(=O)c1ccc(S(=O)(=O)Nc2ccccc2)cc1 |  |  |  |  | Dde
CN(CCc1ccccc1)C(=O)c1ccc(S(=O)(=O)Nc2ccccc2)cc1 | 1.3 |  | 3.2 |  | 
CC(C)C(=O)Nc1ncc(-c2cc(C(F)F)nn2-c2c(Cl)cccc2Cl)s1 |  |  |  |  | Dde
CC(C)C(=O)Nc1ncc(C(=O)NCCN(Cc2ccccc2)C(=O)c2ccc(S(=O)(=O)Nc3ccccc3)cc2)s1 |  |  |  |  | Dde

Source: ChEMBL document CHEMBL5108049, “Development and Characterization of Type I, Type II, and Type III LIM-Kinase Chemical Probes” (J Med Chem, 2022)
